Measured values reported in ChEMBL document CHEMBL4715736, “Identification of anticancer agents based on the thieno[2,3-b]pyridine and 1H-pyrazole molecular scaffolds” (2016).

How the values were obtained:
Type in all cases: functional
K562 = test: Growth inhibition of human K562 cells assessed as cell growth at 0.01 uM incubated for 48 hrs by sulforhodamine B assay relative to control; settings: read-out: Activity
HCC 2998 = test: Growth inhibition of human HCC 2998 cells assessed as cell growth at 0.01 uM incubated for 48 hrs by sulforhodamine B assay relative to control; settings: read-out: Activity
Summary of the method: (§1)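 NCI Developmental Therapeutics Program NCI60 panel. Compounds that were active in the 10 µM one-dose screen went on to dose–response testing. Growth at each concentration is expressed relative to untreated control (100%). GI50 (concentration giving 50% of maximal inhibition of proliferation) and TGI (concentration giving total growth inhibition) were derived from the curves.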

OVCAR-8 [1] = test: Growth inhibition of human OVCAR-8 cells assessed as cell growth at 0.01 uM incubated for 48 hrs by sulforhodamine B assay relative to control; settings: read-out: Activity
NCI/ADR-RES = test: Growth inhibition of human NCI/ADR-RES cells assessed as cell growth at 0.01 uM incubated for 48 hrs by sulforhodamine B assay relative to control; settings: read-out: Activity
786-0 [2] = test: Growth inhibition of human 786-0 cells assessed as cell growth at 0.01 uM incubated for 48 hrs by sulforhodamine B assay relative to control; settings: read-out: Activity; summary of the method: as §1
DU-145 = test: Growth inhibition of human DU-145 cells assessed as cell growth at 0.01 uM incubated for 48 hrs by sulforhodamine B assay relative to control; settings: read-out: Activity; summary of the method: as §1
MCF7 = test: Growth inhibition of human MCF7 cells assessed as cell growth at 0.01 uM incubated for 48 hrs by sulforhodamine B assay relative to control; settings: read-out: Activity
T47D = test: Growth inhibition of human T47D cells assessed as cell growth at 0.01 uM incubated for 48 hrs by sulforhodamine B assay relative to control; settings: read-out: Activity
NCI-H322M = test: Growth inhibition of human NCI-H322M cells assessed as cell growth at 0.1 uM incubated for 48 hrs by sulforhodamine B assay relative to control; settings: read-out: Activity
Malme-3M = test: Growth inhibition of human Malme-3M cells assessed as cell growth at 0.1 uM incubated for 48 hrs by sulforhodamine B assay relative to control; settings: read-out: Activity
M14 = test: Growth inhibition of human M14 cells assessed as cell growth at 0.1 uM incubated for 48 hrs by sulforhodamine B assay relative to control; settings: read-out: Activity
IGROV-1 [3] = test: Growth inhibition of human IGROV-1 cells assessed as cell growth at 0.1 uM incubated for 48 hrs by sulforhodamine B assay relative to control; settings: read-out: Activity
MDA-MB-231 [4] = test: Growth inhibition of human MDA-MB-231 cells assessed as cell growth at 0.1 uM incubated for 48 hrs by sulforhodamine B assay relative to control; settings: read-out: Activity
SR = test: Growth inhibition of human SR cells assessed as cell growth at 1 uM incubated for 48 hrs by sulforhodamine B assay relative to control; settings: read-out: Activity
HOP-62 = test: Growth inhibition of human HOP-62 cells assessed as cell growth at 1 uM incubated for 48 hrs by sulforhodamine B assay relative to control; settings: read-out: Activity
HCT-116 = test: Growth inhibition of human HCT-116 cells assessed as cell growth at 1 uM incubated for 48 hrs by sulforhodamine B assay relative to control; settings: read-out: Activity
OVCAR-3 [5] = test: Growth inhibition of human OVCAR-3 cells assessed as cell growth at 1 uM incubated for 48 hrs by sulforhodamine B assay relative to control; settings: read-out: Activity
786-0 [6] = test: Growth inhibition of human 786-0 cells assessed as cell growth at 1 uM incubated for 48 hrs by sulforhodamine B assay relative to control; settings: read-out: Activity; summary of the method: as §1
MDA-MB-231 [7] = test: Growth inhibition of human MDA-MB-231 cells assessed as cell growth at 1 uM incubated for 48 hrs by sulforhodamine B assay relative to control; settings: read-out: Activity
SNB-19 = test: Growth inhibition of human SNB-19 cells assessed as cell growth at 100 uM incubated for 48 hrs by sulforhodamine B assay relative to control; settings: read-out: Activity
SK-MEL-28 = test: Growth inhibition of human SK-MEL-28 cells assessed as cell growth at 100 uM incubated for 48 hrs by sulforhodamine B assay relative to control; settings: read-out: Activity
SK-MEL-5 = test: Growth inhibition of human SK-MEL-5 cells assessed as cell growth at 100 uM incubated for 48 hrs by sulforhodamine B assay relative to control; settings: read-out: Activity
IGROV-1 [8] = test: Growth inhibition of human IGROV-1 cells assessed as cell growth at 100 uM incubated for 48 hrs by sulforhodamine B assay relative to control; settings: read-out: Activity
OVCAR-3 [9] = test: Growth inhibition of human OVCAR-3 cells assessed as cell growth at 100 uM incubated for 48 hrs by sulforhodamine B assay relative to control; settings: read-out: Activity
OVCAR-5 = test: Growth inhibition of human OVCAR-5 cells assessed as cell growth at 100 uM incubated for 48 hrs by sulforhodamine B assay relative to control; settings: read-out: Activity
A498 = test: Growth inhibition of human A498 cells assessed as cell growth at 100 uM incubated for 48 hrs by sulforhodamine B assay relative to control; settings: read-out: Activity; summary of the method: as §1
NCI-H522 = test: Growth inhibition of human NCI-H522 cells incubated for 48 hrs by sulforhodamine B assay
Summary of the method: (§2)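 NCI60 panel at the NCI Developmental Therapeutics Program. Only compounds active in the 10 µM screen went to dose-response testing. GI50, the concentration giving 50% of maximal inhibition of proliferation, and TGI, the concentration giving total growth inhibition, were derived from the dose-response curves.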

SNB-75 = test: Growth inhibition of human SNB-75 cells incubated for 48 hrs by sulforhodamine B assay
Summary of the method: (§3)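 NCI DTP 60-line human tumour panel. Dose-response curves were run only for ligands active in the initial 10 µM screen. GI50 (concentration giving 50% of maximal inhibition of proliferation) and TGI (concentration giving total growth inhibition) were derived from these curves.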

UACC-257 = test: Growth inhibition of human UACC-257 cells incubated for 48 hrs by sulforhodamine B assay; summary of the method: as §3
OVCAR-8 [10] = test: Growth inhibition of human OVCAR-8 cells incubated for 48 hrs by sulforhodamine B assay; settings: for CC50: read-out: LC50 (the source's name); summary of the method: as §3
MDA-MB-231 [11] = test: Growth inhibition of human MDA-MB-231 cells incubated for 48 hrs by sulforhodamine B assay; settings: for CC50: read-out: LC50 (the source's name); summary of the method: as §2
MDA-MB-468 = test: Growth inhibition of human MDA-MB-468 cells incubated for 48 hrs by sulforhodamine B assay; settings: for CC50: read-out: LC50 (the source's name); summary of the method: as §2
NCI-H23 = test: Growth inhibition of human NCI-H23 cells assessed as cell growth at 0.01 uM incubated for 48 hrs by sulforhodamine B assay relative to control; settings: read-out: Activity
PC-3 [12] = test: Growth inhibition of human PC-3 cells assessed as cell growth at 0.01 uM incubated for 48 hrs by sulforhodamine B assay relative to control; settings: read-out: Activity
PC-3 [13] = test: Growth inhibition of human PC-3 cells assessed as cell growth at 1 uM incubated for 48 hrs by sulforhodamine B assay relative to control; settings: read-out: Activity

`Cc1ccc(NC(=O)c2sc3nc4c(cc3c2N)C(=O)CCC4)cc1C` was tested, and the growth at 0.01 µM (K562) was 114%, the growth at 0.01 µM (HCC 2998) was 99% and the growth at 0.01 µM (OVCAR-8 [1]) was 97%. The growth at 0.01 µM (NCI/ADR-RES) was 100%, the growth at 0.01 µM (786-0 [2]) was 98% and the growth at 0.01 µM (DU-145) was 104%. The growth at 0.01 µM (MCF7) was 89%, the growth at 0.01 µM (T47D) was 98% and the growth at 0.1 µM (NCI-H322M) was 94%. It also gave a growth at 0.1 µM (Malme-3M) of 86%, a growth at 0.1 µM (M14) of 86% and a growth at 0.1 µM (IGROV-1 [3]) of 99%. It also gave a growth at 0.1 µM (MDA-MB-231 [4]) of 95%, a growth at 1 µM (SR) of 25% and a growth at 1 µM (HOP-62) of 40%. For the same compound, the growth at 1 µM (HCT-116) was 33%, the growth at 1 µM (OVCAR-3 [5]) was 3% and the growth at 1 µM (786-0 [6]) was 40%. It also gave a growth at 1 µM (MDA-MB-231 [7]) of 56%, a growth at 100 µM (SNB-19) of 29% and a growth at 100 µM (SK-MEL-28) of 25%. It also gave a growth at 100 µM (SK-MEL-5) of -57%, a growth at 100 µM (IGROV-1 [8]) of 10% and a growth at 100 µM (OVCAR-3 [9]) of -23%. For the same compound, the growth at 100 µM (OVCAR-5) was 31%, the growth at 100 µM (A498) was -17% and the GI50 (NCI-H522) was 256 nM. For the same compound, the LC50 (NCI-H522) was over 100 µM, the TGI (NCI-H522) was 20 µM and the GI50 (SNB-75) was 183 nM. It also gave an LC50 (SNB-75) of over 100 µM, a TGI (SNB-75) of over 100 µM and an LC50 (concentration killing 50% of cells) (UACC-257) of over 100 µM. It also gave a TGI (UACC-257) of over 100 µM, a GI50 (OVCAR-8 [10]) of 3060 nM and a TGI (OVCAR-8 [10]) of over 100 µM. It also gave a CC50 (OVCAR-8 [10]) of over 100 µM, a GI50 (MDA-MB-231 [11]) of 1.51 µM and a TGI (MDA-MB-231 [11]) of over 100 µM. The CC50 (MDA-MB-231 [11]) was over 100 µM, the GI50 (MDA-MB-468) was 229 nM and the CC50 (MDA-MB-468) was over 100 µM.

`CN1CCc2nc3sc(C(N)=O)c(N)c3c(-c3cccs3)c2C1` was tested, and the growth at 0.01 µM (K562) was 96%, the growth at 0.01 µM (NCI-H23) was 97% and the growth at 0.01 µM (HCC 2998) was 94%. It also gave a growth at 0.01 µM (OVCAR-8 [1]) of 106%, a growth at 0.01 µM (NCI/ADR-RES) of 100% and a growth at 0.01 µM (786-0 [2]) of 95%. For the same compound, the growth at 0.01 µM (PC-3 [12]) was 105%, the growth at 0.01 µM (DU-145) was 111% and the growth at 0.01 µM (MCF7) was 98%. It also gave a growth at 0.01 µM (T47D) of 97%, a growth at 0.1 µM (NCI-H322M) of 102% and a growth at 0.1 µM (Malme-3M) of 111%. The growth at 0.1 µM (M14) was 111%, the growth at 0.1 µM (IGROV-1 [3]) was 116% and the growth at 0.1 µM (MDA-MB-231 [4]) was 109%. For the same compound, the growth at 1 µM (SR) was 71%, the growth at 1 µM (HOP-62) was 102% and the growth at 1 µM (HCT-116) was 75%. It also gave a growth at 1 µM (OVCAR-3 [5]) of 87%, a growth at 1 µM (786-0 [6]) of 107% and a growth at 1 µM (PC-3 [13]) of 106%. It also gave a growth at 1 µM (MDA-MB-231 [7]) of 97%, a growth at 100 µM (SNB-19) of 14% and a growth at 100 µM (SK-MEL-28) of -18%. It also gave a growth at 100 µM (SK-MEL-5) of -42%, a growth at 100 µM (IGROV-1 [8]) of 9% and a growth at 100 µM (OVCAR-3 [9]) of -8%. It also gave a growth at 100 µM (A498) of -23%, a GI50 (NCI-H522) of 2910 nM and an LC50 (NCI-H522) of over 100 µM. The TGI (NCI-H522) was 17.8 µM, the GI50 (SNB-75) was 2810 nM and the LC50 (SNB-75) was over 100 µM. The TGI (SNB-75) was 8.03 µM, the GI50 (UACC-257) was 4 µM and the LC50 (concentration killing 50% of cells) (UACC-257) was over 100 µM. The TGI (UACC-257) was over 100 µM, the GI50 (OVCAR-8 [10]) was 2700 nM and the TGI (OVCAR-8 [10]) was over 100 µM. It also gave a CC50 (OVCAR-8 [10]) of over 100 µM, a GI50 (MDA-MB-231 [11]) of 4.77 µM and a TGI (MDA-MB-231 [11]) of over 100 µM. It also gave a CC50 (MDA-MB-231 [11]) of over 100 µM, a GI50 (MDA-MB-468) of 1750 nM and a TGI (MDA-MB-468) of 4.86 µM. For the same compound, the CC50 (MDA-MB-468) was 41.7 µM.
